Compound activity deposited in PubChem BioAssay by several laboratories.
This is a sample that favours compounds with a hit; in the whole collection about 4.2% have one here.
TMEM16A act = TMEM16A chloride channel activators or potentiators, primary screen, cell-based, HTS; B-score at 10 µM; Anoctamin-1 (Mus musculus), Q8BHY3; HEK293 TMEM16A/YFP-H148Q/I152L, iodide quench fluorescence; hits give low values; 0.3% of 340,000 active;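 active means fluorescence-ratio B-score plate-corrected deviation score at least 3 library SD below zero, with starting fluorescence score within 5 deviations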;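 further: channel opened by trigger with iodide after compound preincubation; score built on the fluorescence ratio of max minus min over baseline; more negative score means more quench and so TMEM16A activation or potentiation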
Target sequence (Q8BHY3 whole entry, looked up): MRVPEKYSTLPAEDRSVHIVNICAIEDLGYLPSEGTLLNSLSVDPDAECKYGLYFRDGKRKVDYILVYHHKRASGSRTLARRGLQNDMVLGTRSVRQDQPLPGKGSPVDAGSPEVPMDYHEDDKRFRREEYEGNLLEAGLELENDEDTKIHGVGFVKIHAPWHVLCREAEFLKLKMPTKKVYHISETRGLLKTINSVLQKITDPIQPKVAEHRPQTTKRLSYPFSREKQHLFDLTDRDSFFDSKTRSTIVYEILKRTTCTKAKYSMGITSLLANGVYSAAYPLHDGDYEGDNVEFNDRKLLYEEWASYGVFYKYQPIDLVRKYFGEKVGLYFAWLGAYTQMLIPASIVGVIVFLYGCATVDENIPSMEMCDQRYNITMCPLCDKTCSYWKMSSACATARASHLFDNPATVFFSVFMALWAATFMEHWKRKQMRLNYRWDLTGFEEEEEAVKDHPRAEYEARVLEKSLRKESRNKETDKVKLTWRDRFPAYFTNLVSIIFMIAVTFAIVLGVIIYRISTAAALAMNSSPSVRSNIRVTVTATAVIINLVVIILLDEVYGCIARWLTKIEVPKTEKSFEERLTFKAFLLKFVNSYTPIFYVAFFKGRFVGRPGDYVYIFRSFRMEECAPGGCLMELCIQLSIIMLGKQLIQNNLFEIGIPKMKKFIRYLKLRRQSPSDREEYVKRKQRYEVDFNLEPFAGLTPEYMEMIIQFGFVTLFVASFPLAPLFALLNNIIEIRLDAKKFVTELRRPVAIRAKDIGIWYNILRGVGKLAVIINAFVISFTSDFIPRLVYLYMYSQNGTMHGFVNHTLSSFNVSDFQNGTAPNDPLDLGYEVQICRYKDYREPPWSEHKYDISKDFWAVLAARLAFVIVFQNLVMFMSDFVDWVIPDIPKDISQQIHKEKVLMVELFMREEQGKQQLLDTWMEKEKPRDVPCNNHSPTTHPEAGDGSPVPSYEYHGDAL
CHOP inhibitor = inhibitors of CHOP promoter induction, primary screen, cell-based, unfolded protein response, luciferase reporter. CHO-K1 CHOP-promoter luciferase, tunicamycin-induced, 15-18 h. inhibition, % at 10 µM. 3.8% of 220,000 active. AID 2732, 2010;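 active means compounds that reduced the stress-induced luciferase reporter signal by more than about 70% of percent inhibition, limit read from the data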
TMEM16A inh = TMEM16A chloride channel inhibitors, primary screen, cell-based, HTS | HEK293 TMEM16A/YFP iodide influx fluorescence, ionomycin | normalized B-score (activity score, 25-100; higher = stronger inhibition) at 10 µM | 1.2% of 310,000 active | AID 588511, 2011;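 active means ratio plate-corrected score three or more library SD toward inhibition, starting fluorescence score within five deviations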;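 further: score derived from kinetic fluorescence span divided by baseline fluorescence per well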
Hep lipid drop = inhibitors of hepatocyte lipid droplet formation, primary screen, imaging, high-throughput imaging, BODIPY stain; AML12 mouse hepatocytes, oleate lipid droplets; inhibition, % at 6.5 µM; 0.4% of 240,000 active;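 active means lipid droplet intensity inhibited by at least 50%, with more than 500 cells counted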
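Material – AML12 mouse liver cells · Also added – oleate loading, 100 µM · Compound dosing – 6.5 µM single-point dosing · Times – overnight treatment with compound plus oleate · Measured by – fluorescence imaging, 20x objective, two fields per well · Read-out – percent inhibition of filter-corrected integrated lipid droplet intensity per well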
UPR CHOP act = activators of apoptotic CHOP UPR arm, primary screen, cell-based, CHO-CHOP luciferase reporter, luminescence, uHTS. UPR activation; percent of tunicamycin response over DMSO baseline. 0.34% of 330,000 active. AID 449763, 2010. activation, % at 10 µM;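 active means at 10 µM dose, activation of 40% or more, normalized to positive control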
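Evaluation: % reporter activation, DMSO baseline versus tunicamycin full activation; System: CHO-CHOP luciferase reporter cell line; Input: 500 cells/well; Incubation: 6 h compound treatment, 37 °C; Measured by: Steady-Glo luciferase luminescence; Dosing: one dose, 10 µM in 0.5% DMSO; Buffer or medium: F12 medium, 10% FBS; Benchmarks: positive tunicamycin 10 µg/mL, negative DMSO alone.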
XBP1 UPR activ = activators of adaptive XBP1 UPR arm, primary screen, cell-based, CHO-XBP1 luciferase reporter, luminescence, uHTS. IRE1-XBP1 UPR activation; percent of tunicamycin response, DMSO as zero. AID 463104, 2010. activation, % at 20 µM. 0.33% of 330,000 active;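 active means versus positive control, 20 µM dose yields 30% or more activation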
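incubation = overnight seeding at 37 °C, 6 h compound treatment at 37 °C | assay system = CHO-XBP1 cells stably carrying IRE1-XBP1-driven luciferase reporter | input = 1000 cells per well | detection = luciferase luminescence | dosing = single point, 20 µM final compound, 1% DMSO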
Hits are given with their value; – = inactive; · = not tested or not shown.

SMILES	TMEM16A act	CHOP inhibitor	TMEM16A inh	Hep lipid drop	UPR CHOP act	XBP1 UPR activ
CCOc1cccc(-c2nc(C(N)=O)c3[nH]c(=O)n(-c4cccc(Cl)c4)c3n2)c1O	–	95	–	–	–	–
CS(=O)(=O)c1ncc(Cl)c(C(=O)Nc2ccc(OC(F)F)cc2)n1	–	·	–	–	–	–
CCCCCn1c(SCc2cccc(C)c2)nc2c1c(=O)[nH]c(=O)n2C	–	92.4	–	–	–	–
C=CCn1c(SCc2c(C)noc2C)nc2sc3c(c2c1=O)CCCCC3	–	–	–	–	–	–
N#Cc1c(NC(=O)COC(=O)C2CC3C=CC2C3)oc(-c2ccccc2)c1-c1ccccc1 (centres undefined)	–	–	–	–	–	–
COc1ccccc1/C=C/C=N/NC(=O)c1cc(-c2ccco2)[nH]n1	–	–	–	–	–	–
Cc1cnc(CN(C)C(=O)c2ccc3oc(Cc4ccc(Cl)cc4)nc3c2)[nH]1	–	·	–	–	–	–
Cc1cc(C)c2c(N)c(C(=O)Nc3c(C)n(C)n(-c4ccccc4)c3=O)sc2n1	–	·	–	–	–	–
O=C(/C=C/c1ccc(Cl)cc1Cl)NCCSCc1ccccc1	–	–	100	–	–	–
CCOc1ccc(/C=C2\SC(=S)N(Nc3ccccc3)C2=O)cc1OC	–	82	–	–	–	–
Cc1ccc(NC(=O)CCNS(=O)(=O)c2cccc3nonc23)cc1	–	75	–	–	–	–
CC(=O)Nc1ccc(Nc2c([N+](=O)[O-])c(=O)n(-c3ccccc3)c3ccccc23)cc1	–	–	–	–	–	–
CN(C)S(=O)(=O)c1cccc(COc2ncnc3c(Cl)cc(Cl)cc23)c1	-9.5	·	–	–	–	–
O=C(Nc1ccc2[nH]ncc2c1)c1ccccc1Cl	–	·	–	–	–	–
O=C(OCCCCN1C(=O)c2ccccc2C1=O)c1ccc(S(=O)(=O)N2CCCC2)cc1	–	–	25	·	–	–
CCOc1ccc(NC(=O)CN(C)C(=O)c2ccc(C)o2)cc1OCC	–	·	–	–	–	–
COc1ccc(Cn2c(-c3ccco3)nc3oc4cc(OC)ccc4c(=O)c3c2=O)cc1	–	92	–	·	–	–
CC(C)C[C@H]1CN=C(Nc2ccccc2)N1CC1CCCC1	–	·	–	·	–	–
C/C(=N\Nc1nc(C)c(C)s1)c1ccc([N+](=O)[O-])cc1	-21	–	–	·	–	–
CCc1ccc(NC(=O)CSc2nccn(-c3ccc4c(c3)OCCO4)c2=O)cc1	–	·	·	·	–	–
CC1OC(OC2C(OC3C(O[C@H]4CC[C@]5(C)C6C=C[C@]78OC[C@@]9(CC[C@@H](C)[C@H](C)C97)[C@H](O)C[C@@]8(C)[C@]6(C)CC[C@H]5C4(C)C)OC(C)C(O)C3O)OC(CO)C(O)C2O)C(O)C(O)C1O (some centres undefined)	·	100.7	·	–	·	·
O=C(Nc1cccc(Cl)c1)c1cc(N=Nc2ccc([N+](=O)[O-])cc2Cl)ccc1O	-5.7	–	100	–	–	–
CCc1ccccc1NC(=O)c1cnn(-c2ccccc2)c1C	–	·	–	–	–	–
C/C(=N\NC(=O)COc1ccc(C(C)(C)C)cc1)c1ccc(-n2ccnc2)cc1	–	95.1	–	–	–	–
COc1ccc2nc3oc(C(=O)Nc4ccc(OC)c(OC)c4)cc3cc2c1	–	–	–	–	–	–
CCCc1cc(=O)oc2cc(C)cc(OC(C)C(=O)N[C@@H](Cc3c[nH]c4ccccc34)C(=O)O)c12 (some centres undefined)	–	·	–	–	–	–
COc1cc(NC(=O)Cn2c(=O)n(-c3cccc(C)c3)c(=O)c3c(C)c(C)sc32)cc(OC)c1	–	92	–	–	–	–
CCC(C(=O)OCC(=O)NC(=O)NC(C)(C)C)c1ccccc1 (centres undefined)	–	75.5	–	–	–	–
O=C(Nc1c(C(=O)N2CCN(c3ccccn3)CC2)oc2ccccc12)c1cccc([N+](=O)[O-])c1	–	·	–	–	–	–
CCCSc1nc2c(c(=O)[nH]c(=O)n2C)n1Cc1ccccc1	–	·	–	–	–	–
